Reference: ChEMBL document CHEMBL4513216, “Probing the Open Global Health Chemical Diversity Library for Multistage-Active Starting Points for Next-Generation Antimalarials” (ACS Infect Dis, 2020)

Experiment: Toxicity liver stage against HepG2, at 10uM
Type: cell-based
Parameters: test concentration 10 uM, cell line HepG2-A16-CD81EGFP
Conditions: human, HepG2-A16-CD81EGFP cells; read-out: INHIBITION
In short: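 Uninfected HepG2-A16-CD81EGFP cells, 3 × 10^3 per well, 1536-well, plated on prespotted compound at 10 μM final, parasite-free screening media added to match infected plates; puromycin 10 μM positive, DMSO 0.5% negative; run in parallel with 48 h PbLuc assay at 37 °C, 5% CO2; viability by CellTiter-Glo luminescence, normalized to controls.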

Structure (SMILES)	cytotoxicity at 10 µM [%]
COCCCNC(=O)N1CCN(C(=O)c2nsc3ccccc23)CC1	12
O=c1cc2c(nn1CN1CCN(c3ccc(F)cc3)CC1)CCC2	-2.15
COCC(=O)N1CCc2nc(C(=O)N(C)C)sc2CC1	15.5
O=C(C1CCC2(CCN(c3ncccn3)CC2)CO1)N1CCCC1 (configuration not stated)	5.59
COC[C@@H]1CC[C@H]2[C@H](CCN2S(=O)(=O)Cc2ccccc2)O1	7.43
CC(C)NC(=O)N1CCC2(COCc3cnc(-c4ccccc4)nc32)C1 (configuration not stated)	-0.311
COCCNC(=O)c1c(-n2cnnn2)sc2c1CCCC2	3.51
O=C(c1cnc2ccc(F)cc2c1NCc1ccco1)N1CCCCC1	9.34
COc1ccc(-n2nc(C(C)=O)c(C(C)=O)c2C)cc1Cl	-0.145
CC(C)N(C)C(=O)C1=NOC2(CCN(C(=O)c3ccc(Cl)cc3)C2)C1 (configuration not stated)	-16.7
CCn1cc(CN(C)C(=O)c2cc(C(F)(F)F)n(C)n2)cn1	10.4
Cn1c(=O)n(C)c2nc(Cl)c(CC(=O)c3ccccc3)n2c1=O	-13.9
CNC(=O)Cc1n[nH]c(-c2cncc(Br)c2)n1	-4.97
Cc1cc(C)n(CC(=O)N2CCC(c3nc(C(C)C)no3)CC2)n1	9.1
Cc1nc2[nH]cnc(Nc3cc(C)n(C)n3)c-2n1	6.69
O=C(Cn1cc(I)cn1)N1CCCCCC1	8.9
Cc1ccc(-c2cc(N)c(=O)n(C(C)C(N)=O)n2)o1 (configuration not stated)	-1.89
CNC(=O)C1CN(C(=O)Cc2ccc(OC)cc2)Cc2cn(C)nc21 (configuration not stated)	2.99
Cn1cc(CN2CCC(c3cc(COc4ccc(Cl)cc4)[nH]n3)C2)cn1 (configuration not stated)	0.0085
CCN(CC)CCCNCc1cc2cc(C)ccc2[nH]c1=O	-1.55
Cc1noc(C)c1CCC(=O)NCC1(O)CCN(c2ccccn2)C1 (configuration not stated)	2.12
CC(=O)N1CCOC(c2cncc(CCC(=O)N(C)C)n2)C1 (configuration not stated)	-0.197
CNC(=O)c1cnn2c(C3CCCN3C)ccnc12 (configuration not stated)	3.74

Structure (SMILES)	cytotoxicity at 10 µM [%]
Cc1nc(C(=O)NCc2ccccn2)cc(C2CCCN2)n1 (configuration not stated)	6.83
Cc1nc2ccc(C(=O)N3CCC(COc4ccccn4)CC3)cc2[nH]1	-8.09
Cc1cc(O)nc(C2CN(CCC(F)(F)F)CCO2)n1 (configuration not stated)	-27.4
CCNC(=O)C1(CC2CC(c3ccccc3OC)=NO2)CCOCC1 (configuration not stated)	-26.8
Cc1ccc2c(c1)C(=O)NCC1(CCN(Cc3ccccc3)CC1)O2	-26.9
O=S(=O)(Nc1ccc(N2CCOCC2)cc1)c1cccc(F)c1	12
Cn1cc(C(=O)N2CCN(c3ccc(F)cc3)CC2)ccc1=O	1.37
CN(c1cccnc1N1CCCC1)S(=O)(=O)c1cccnc1	0.981
OCCCN1CCCC1c1ccc(Br)cc1 (configuration not stated)	2.94
O=C(NCC(F)(F)F)c1ccncc1	-19
CC(C#N)CN(C)C(=O)CCNC(=O)OCC(F)(F)F (configuration not stated)	3.89
CCOCC(=O)N1CCC(C(O)c2ccc(F)cc2)CC1 (configuration not stated)	-3.83
Cc1[nH]nc2ncc(C(=O)N3CCN(CC(C)(C)O)CC3)cc12	-0.0414
O=C(CN1CCCS1(=O)=O)Nc1ccc(OC2CCCC2)c(Cl)c1	-8.87
CCc1ccc(C(=O)N2CCCN(Cc3csc(CC)n3)CC2)o1	-1.86
CCc1ncc(C(=O)N2CCN(c3nc(C)cc(OC)n3)CC2)s1	1.1
CC(NC(=O)NCCCn1ccnc1)c1nncn1C (configuration not stated)	0.277
Cc1ccc(N(CC(=O)N2CCCCC2)C(=O)C2CCCO2)cc1 (configuration not stated)	13.9
Cc1cc(Br)ccc1NCC(=O)Nc1cc(C(C)(C)C)no1	5.09
O=C(Nc1cnc(C2CC2)nc1)N1CCC(CN2CCCC2)C1 (configuration not stated)	18.8
CSc1cc2c(cc1NC(=O)NCc1ccco1)OCCO2	-5.08
COCCn1cc(C(=O)N2CCCC2c2ccc(F)cc2)ccc1=O (configuration not stated)	-0.12
Cc1cc2n(n1)CC(CNC1CCN(C(=O)c3ccco3)CC1)CN2 (configuration not stated)	4

Structure (SMILES)	cytotoxicity at 10 µM [%]
Cc1ccc(-n2nnc(CC(=O)N3CCN(C(C)C)CC3)c2C)cc1	-3.36
Cc1cccc(CNC(=O)Nc2ccn(CCCC(=O)N(C)C)n2)c1	2
CCc1nccn1C1CCCN(C(=O)c2cnc[nH]2)C1 (configuration not stated)	2.52
CC(Oc1ccccc1C(F)(F)F)C(=O)NCC(=O)N1CCCC1 (configuration not stated)	5.12
O=C1CC(Cc2ccc(NC(=O)c3cccc(F)c3)cc2)C(=O)N1 (configuration not stated)	-1.39
CC(CO)N1CCN(C(=O)OC(C)(C)C)CC1 (configuration not stated)	-7.85
CC(C)=CCS(=O)(=O)Cc1noc(CC(C)C)n1	-4.59
Cn1cc(NC(=O)Cc2cccs2)c(=O)n(C)c1=O	0.393
Cn1cc(S(=O)(=O)NC(=O)C2(c3cccc(Cl)c3)CC2)cn1	-10
Cn1ccnc1COc1ccc(CSc2nnnn2C)cc1	-0.613
CC(C)c1nc2n(n1)CC(NCC(=O)N(C)Cc1cccs1)CC2 (configuration not stated)	-10.2
c1cncc(CN2CCC(NCCc3ccc4c(c3)CCO4)CC2)c1	5.41
COCCSc1ccc(C(C)NC(=O)Nc2cn[nH]c2)cc1 (configuration not stated)	8.88
CCc1cnccc1C(=O)NC1CCN(C(=O)OC)CC1	9.09
CC(C)NC(=O)N(C)C1CCN(c2ccccc2Cl)C1=O (configuration not stated)	-4.56
Brc1cccc(C2(CNCc3cc[nH]c3)CCOCC2)c1	8.95
Cc1noc(C)c1CN(C)C(=O)CCn1c(=O)n(C)c2ccccc21	-6.67
N#Cc1cc(S(N)(=O)=O)ccc1NC1CCc2ccc(F)cc21 (configuration not stated)	8.08
O=C(CSCc1ccncc1)N(Cc1ccsc1)C1CC1	-11.2
Cc1cc(C#N)ccc1S(=O)(=O)N1CCN(C)Cc2ccccc21	5.34
CC(=O)NCCNC(=O)c1cnc(-c2ccccc2)nc1	6.56
CN(C)CCn1c2c(ccc1=O)CCN(Cc1ccncc1)CC2	3.97
COCCCNC(=O)c1ccn(-c2ccc3ccccn23)n1	-0.987

Structure (SMILES)	cytotoxicity at 10 µM [%]
COc1ccccc1OC1CN(C(=O)Cc2c(C)nc3ccccn23)C1	-2.27
CCN1CCC(CC(=O)NCc2cc(C)nn2C)CC1	-14.5
CN(C)C(C(=O)N1CCC(CCO)CC1)c1ccccc1F (configuration not stated)	5.88
O=C(C1CC(=O)N(C2CC2)C1)N1CCC(Oc2ccccc2Cl)CC1 (configuration not stated)	-7.54
COCc1cc(CNC(=O)c2c(O)cccc2O)n[nH]1	-6.93
C[C@@H]1CN(Cc2cn(C)nc2-c2ccccc2F)C[C@H](C)O1	-1.43
Cc1cccc(C2CCCN(C(=O)C3CCN(CC(N)=O)CC3)C2)c1 (configuration not stated)	-7.18
COC(=O)[C@H]1C[C@@H](O)CCN1S(=O)(=O)c1c(C)cc(OC)c(C)c1C	-16.2
Cc1nccn1CCC1CCCCN1Cc1cccc(CCN)c1 (configuration not stated)	0.106
O=C(c1ccccc1)N1CCCC(Nc2ccc(F)cc2)C1 (configuration not stated)	-3.09
CC(NC(=O)Nc1ccccc1CN1CCOCC1)c1nnc(N)s1 (configuration not stated)	4.84
O=C(NCC(F)(F)F)C(c1cccnc1)N1CCOCC1 (configuration not stated)	1.51
CN(C)c1nc(-c2ccncc2)nc2c1CCN(C(=O)[C@H](N)CO)C2	8.01
Cc1cc(N2CCN(C(=O)CCc3scnc3C)CC2)nc(N)n1	-49.2
Cc1ccc(-c2nc3c([nH]2)CCNC3C(=O)O)c2cccnc12 (configuration not stated)	5
Cc1cc(NCCNS(C)(=O)=O)nc2cc3c(cc12)CCC3	2.9
Cc1oc(-c2cc(F)cc(F)c2)nc1CN1C[C@@H](C)NC[C@@H]1C	-1.66
CCNC(=O)[C@@H]1C[C@H](N)CN1C(=O)CCc1ccccc1Cl	4.79
Cc1ccc2[nH]c(=O)cc(C(=O)NCCCn3nccc3C3CC3)c2c1	-4.35
COCCN(Cc1nccs1)C(=O)c1c(C)cc(C)[nH]c1=O	0.0773
Cc1cc(=O)[nH]c(CCNC(=O)C(c2ccc(F)cc2)N(C)C)n1 (configuration not stated)	-9.78
CC(C)c1cc(N2CCC(N)CC2)n2nccc2n1	-18.1
CC(C)C(NC(=O)NCCNc1ncccn1)c1cccs1 (configuration not stated)	2.71

Structure (SMILES)	cytotoxicity at 10 µM [%]
O=C(CCCc1ccccc1)N1CCC(Nc2cccnn2)CC1	-5.89
CCc1cnc(CN(C(C)=O)C2CCN(Cc3nccn3C)C2)o1 (configuration not stated)	-8.13
Cc1ccc(C(=O)N2CCN(CCc3ccccc3)CC2)c(=O)[nH]1	-7.1
CCN(CC)C(=O)Cn1ccc2cc(NC(=O)COC)ccc21	-7.89
COCCN1CCN(CCCS(=O)(=O)c2ccccc2)CC1C (configuration not stated)	-9.31
Cc1ccc(NC(=O)C2CSCN2C(=O)c2cc[nH]n2)c(C)c1 (configuration not stated)	-6.1
CC(Cn1cccn1)NC(=O)NCCc1ccc(Cl)s1 (configuration not stated)	-3.56
Cn1ncc(C(=O)N2CCCC(n3cccn3)C2)c1C1CC1 (configuration not stated)	4.98
Cc1cnn(CC2CCCCN2C(=O)Cc2csc(C)n2)c1 (configuration not stated)	2.26
O=C1NCCCCC1NCc1csc(-c2ccc(F)cc2)n1 (configuration not stated)	-13.5
COCc1nn(C(C)C)c2c1CCN(Cc1ccc(C)s1)C2	-5.82
O=C(c1ccncc1)N1CCCC2(COCCN(c3ccccc3)C2)C1 (configuration not stated)	2.31
COCCC(=O)N1CCN(CC2CC2)c2nc(C)ccc2C1	9.88
CN1CCOCC12CCN(c1nncs1)CC2	8.16
Cc1noc([C@]23COC[C@H]2CN(C(C)C)C3)n1	1.44
CCN1CCC2(CCC(=O)N2Cc2cccc(C)n2)CC1	5.08
CC(C)CN1CCC2(CCN(CC3CC3)CC2)C1=O	7.37
c1cncc(C[C@H]2[C@H](N3CCOCC3)CCN2Cc2cccs2)c1	8.34
CN(C)S(=O)(=O)N1C[C@H]2CC[C@@H](C1)N(Cc1cccc(C#N)c1)C2	3.62
O=C(Cn1c(=O)[nH]c2cn(-c3ccccc3)c(=O)n21)NC1CCCCC1	-0.2
